Data published in ChEMBL document CHEMBL4400539, “Discovery of a Novel Chemotype of Histone Lysine Methyltransferase EHMT1/2 (GLP/G9a) Inhibitors: Rational Design, Synthesis, Biological Evaluation, and Co-crystal Structure” (J Med Chem, 2019).
pKd, pKi: −log10 of the molar value. Activity calls are given as the source filed them. No cut-off for these calls is given here.

Key:
[1] = target: T1, Histone-lysine N-methyltransferase EHMT2 (Homo sapiens, UniProt Q96KQ7); test: Binding affinity to human His-tagged G9a expressed in Escherichia coli Rosetta (DE3) after 30 mins by MST binding assay
T1 sequence (Q96KQ7 whole entry): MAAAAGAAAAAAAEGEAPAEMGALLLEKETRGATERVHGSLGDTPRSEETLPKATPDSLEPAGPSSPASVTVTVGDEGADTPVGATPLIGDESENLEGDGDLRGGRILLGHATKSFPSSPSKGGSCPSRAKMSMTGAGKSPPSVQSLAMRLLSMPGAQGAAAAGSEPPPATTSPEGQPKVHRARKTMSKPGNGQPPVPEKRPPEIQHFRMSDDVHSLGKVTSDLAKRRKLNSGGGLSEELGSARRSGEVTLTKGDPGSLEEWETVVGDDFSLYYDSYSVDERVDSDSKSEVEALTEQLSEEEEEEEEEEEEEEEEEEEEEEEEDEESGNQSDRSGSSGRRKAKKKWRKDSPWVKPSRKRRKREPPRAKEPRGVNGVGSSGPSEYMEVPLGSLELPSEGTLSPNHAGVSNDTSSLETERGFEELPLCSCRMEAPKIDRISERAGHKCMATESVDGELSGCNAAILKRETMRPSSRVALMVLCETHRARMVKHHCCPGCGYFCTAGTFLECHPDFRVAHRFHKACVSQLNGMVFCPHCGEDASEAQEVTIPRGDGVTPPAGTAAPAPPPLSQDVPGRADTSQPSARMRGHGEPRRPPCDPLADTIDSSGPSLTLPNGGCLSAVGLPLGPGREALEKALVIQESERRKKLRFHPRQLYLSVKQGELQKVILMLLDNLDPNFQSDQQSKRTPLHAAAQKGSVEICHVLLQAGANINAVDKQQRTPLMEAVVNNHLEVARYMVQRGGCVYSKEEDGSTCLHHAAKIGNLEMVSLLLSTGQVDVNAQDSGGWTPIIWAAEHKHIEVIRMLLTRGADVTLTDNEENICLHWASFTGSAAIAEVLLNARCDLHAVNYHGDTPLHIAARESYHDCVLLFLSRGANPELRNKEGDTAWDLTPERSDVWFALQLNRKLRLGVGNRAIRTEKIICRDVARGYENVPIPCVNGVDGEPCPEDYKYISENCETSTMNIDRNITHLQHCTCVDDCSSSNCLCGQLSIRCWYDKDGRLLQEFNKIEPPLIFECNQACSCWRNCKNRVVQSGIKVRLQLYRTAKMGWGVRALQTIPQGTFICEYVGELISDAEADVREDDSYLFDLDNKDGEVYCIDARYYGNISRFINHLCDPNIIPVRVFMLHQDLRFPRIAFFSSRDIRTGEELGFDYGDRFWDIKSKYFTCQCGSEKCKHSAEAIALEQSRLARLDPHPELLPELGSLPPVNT

[2] = target: T2, Histone-lysine N-methyltransferase EHMT2 (Homo sapiens) (UniProt Q96KQ7); test: Inhibition of recombinant human G9a at 25 uM using biotinylated-Histone H3 peptide (1 to 21 residues) after 30 mins by AlphaLISA assay relative to control
T2 sequence (whole entry): T1 sequence (Q96KQ7 whole entry)
Procedure, shortened: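 G9a AlphaLISA at fixed 10 or 25 μM compound: human recombinant G9a 1 nM, 30 min preincubation, then biotinylated H3(1–21) 100 nM plus SAM 15 μM for 30 min at room temperature, pH 8.8 Tris buffer with 0.01% Tween-20; anti-H3K9me2 acceptor and streptavidin donor beads; percent of DMSO control.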

[3] = target: Protein arginine N-methyltransferase 1 (Homo sapiens) (UniProt Q99873); test: Inhibition of recombinant human PRMT1 at 10 to 25 uM using biotinylated-Histone H4 peptide (1 to 21 residues) as substrate preincubated for 30 mins followed by substrate addition and measured after 60 mins in presence of SAM by AlphaLISA assay relative to control
Sequence of Protein arginine N-methyltransferase 1 (Homo sapiens) (Q99873 whole entry, looked up, the tested form may be a part): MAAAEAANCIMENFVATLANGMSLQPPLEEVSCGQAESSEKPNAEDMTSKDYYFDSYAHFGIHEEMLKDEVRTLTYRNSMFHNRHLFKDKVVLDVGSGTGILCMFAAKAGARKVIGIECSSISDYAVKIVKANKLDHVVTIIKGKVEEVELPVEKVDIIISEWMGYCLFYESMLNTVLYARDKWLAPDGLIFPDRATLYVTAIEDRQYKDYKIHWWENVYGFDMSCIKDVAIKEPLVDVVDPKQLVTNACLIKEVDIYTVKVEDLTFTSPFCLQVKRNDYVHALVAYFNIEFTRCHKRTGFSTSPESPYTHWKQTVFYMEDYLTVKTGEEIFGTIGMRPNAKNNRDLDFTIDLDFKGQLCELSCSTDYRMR
Procedure, shortened: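 Biotinylated H4(1–21) peptide plus SAM then added for 60 min: PRMT1 0.9 nM, peptide 100 nM, SAM 2 μM; PRMT3 23 nM, peptide 50 nM, SAM 10 μM. Anti-H4R3me AlphaLISA; 10 and 25 μM; three experiments, mean ± SD.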

[4] = Metabolic stability in human liver microsomes assessed as parent compound turn over percentage at 1 mM preincubated for 5 mins followed by NADPH addition and measured for 60 mins by UHPLC analysis; assay type: ADME, Microsome; details: read-out: Drug metabolism
[5] = Apparent permeability of the compound after 24 hrs by PAMPA; assay type: ADME
[6] = Apparent permeability of the compound after 24 hrs by BBB-PAMPA; assay type: ADME
[7] = target: DNA (cytosine-5)-methyltransferase 3B (Homo sapiens) (UniProt Q9UBC3); test: Inhibition of N-terminal GST-tagged recombinant full length human DNMT3b (2 to 853 residues) using bacteriophage lambda DNA as substrate preincubated for 20 mins followed by [3H]-SAM and measured after 60 mins by scintillation counting
[8] = target: T2, Histone-lysine N-methyltransferase EHMT2 (Homo sapiens)
[9] = target: T1, Histone-lysine N-methyltransferase EHMT2; test: Competitive inhibition of recombinant human G9a using biotinylated-Histone H3 peptide (1 to 21 residues) as substrate at varying concentration after 30 mins in presence SAM by Lineweaver-Burk plot analysis

- pKd [1]: 5.95
- inhibition [2]: 98%
- inhibition [3]: inactive
- metabolised at 1 h [4]: 2.25%
- Papp [5]: 4.8 ×10⁻⁷ cm/s
- Papp [6]: 2.3 ×10⁻⁷ cm/s
- inhibition [7]: inactive
- Kdiss [8]: 0.0351
- pKi [9]: 7.86
SMILES: COc1cc2c(cc1OCCCN1CCCC1)N=C(C1CCCCC1)CN=C2NC1CCN(C(C)C)CC1
